eIF4E-4G inh = inhibitors of eIF4E and eIF4G interaction in translation initiation; P63073+Q04637; TR-FRET eIF4E-eIF4GI(517-606) binding, 2 h; inhibition, % at 21.7 µM; 220,000 compounds, 0.37% hits; AID 782;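 active = inhibition above about 30%, limit read from the data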;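 note: 0% = full FRET control wells and 100% = background wells lacking eIF4GI fragment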
14-3-3 Bad PPI = disrupts binding of bovine 14-3-3 zeta to phospho-Bad peptide; P63103; TR-FRET 14-3-3zeta/Dy647-pBad peptide displacement, 1 h; 220,000 compounds, 0.71% hits; inhibition, % at 21.7 µM; AID 781;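 active = inhibition above about 70%, limit read from the data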;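 note: 0% = full 14-3-3 plus peptide FRET controls and 100% = background without 14-3-3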
p97 inhibitor = inhibitors of human p97 ATPase; inhibition, % at 8 µM; 220,000 compounds, 0.42% hits; recombinant p97 ATPase, Kinase-Glo ATP luminescence, 3 h; P55072; in the data active = inhibition above about 15%;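 note: 0% = DMSO vehicle and 100% = wells lacking enzyme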
PERK inhibitor = blocks human PERK kinase; 220,000 compounds, 0.17% hits; Q9NZJ5; CHO PERK-DD fusion, SEAP luminescence translation reporter; inhibition, % at 5.6 µM;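 active = inhibition above the mean inhibition of all tested compounds plus 3 SD, set separately per screening campaign, cut at about 2.9% in these data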;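 note: PERK kinase domain activated by AP20187 dimerizer at 100 nM; 0% = DMSO with dimerizer and 100% = rapamycin at 8.4 µM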
Hck Nef HTS = blocks Nef-activated human Hck kinase; inhibition, % at 20 µM; 220,000 compounds, 0.68% hits; P08631; Recombinant Hck-YEEI plus Nef, Z-Lyte FRET kinase assay; AID 463187;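 active = Hck-Nef kinase inhibition above about 50%, limit read from the data; inactive = inhibition below that limit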;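 note: 0% = DMSO with Hck plus Nef and 100% = Hck alone without Nef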
Target sequence (P08631 whole entry, looked up): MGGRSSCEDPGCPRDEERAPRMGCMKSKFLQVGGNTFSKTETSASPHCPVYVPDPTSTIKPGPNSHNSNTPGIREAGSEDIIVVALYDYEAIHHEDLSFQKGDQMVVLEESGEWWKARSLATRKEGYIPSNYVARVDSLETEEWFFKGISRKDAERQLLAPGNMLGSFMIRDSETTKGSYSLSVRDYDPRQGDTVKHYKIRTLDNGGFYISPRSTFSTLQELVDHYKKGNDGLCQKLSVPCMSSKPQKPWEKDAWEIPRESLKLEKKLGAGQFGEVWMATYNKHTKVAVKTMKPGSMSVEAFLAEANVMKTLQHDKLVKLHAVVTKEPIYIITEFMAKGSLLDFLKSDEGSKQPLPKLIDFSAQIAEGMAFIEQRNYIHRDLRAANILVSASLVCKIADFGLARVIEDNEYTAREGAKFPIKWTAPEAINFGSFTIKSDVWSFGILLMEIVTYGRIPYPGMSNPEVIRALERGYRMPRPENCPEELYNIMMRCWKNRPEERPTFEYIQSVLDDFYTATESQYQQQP
Calb biofilm kill = mixture kills Candida albicans biofilm cells; C. albicans biofilm persisters + clotrimazole, fluorescence viability; primary screen in compound mixtures of four per well; inhibition, % at 7.6 µM; 120,000 compounds, 0.02% hits;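 active = inhibition above 30.3% in the primary screen of four-compound pools, then above 30% when the compound was retested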;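 note: compounds exposed to preformed 24 h biofilms for 48 h; 0% = untreated biofilm control and 100% = clotrimazole plus chlorhexidine kill blank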
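Test system: C. albicans biofilms. Buffer or medium: RPMI/MOPS medium, pH 7.0. Timing: 48 h compound exposure at 37 °C. Technique: Alamar Blue fluorescence. Evaluation: percent inhibition of biofilm viability.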
p97 inh conf = human p97 ATPase inhibition, confirmation | shares compounds with p97 inhibitor | recombinant p97 ATPase, Kinase-Glo ATP luminescence | inhibition, % at 8 µM | 760 compounds, 44% hits | AID 1517;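 active = percent inhibition of p97 ATPase above a set limit, the primary screen's mean plus 3 SD, cut at about 15% in these data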;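 note: 0% = DMSO wells and 100% = wells lacking p97 protein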
Starred values were filed as active, the others as inactive; . = no result shown. Compounds with a hit are over-represented: about 2.2% of the library has one in this group of screens.

SMILES | eIF4E-4G inh | 14-3-3 Bad PPI | p97 inhibitor | PERK inhibitor | Hck Nef HTS | Calb biofilm kill | others
Cc1ccc(N2C(=O)NC(=O)/C(=C\c3ccoc3)C2=O)cc1 | 0 | -2 | 6 | -1 | 5 | 10
CC(C)CCNC(=O)CN1C(=O)CN=C(c2ccccc2)c2ccccc21 | -3 | -2 | 1 | 0 | 21 | 24
COc1ccc(C(=O)Oc2cccc3cccnc23)cc1S(=O)(=O)N1CCOCC1 | 0 | -15 | 1 | 0 | 23 | 6
O=C1Nc2ccccc2C1Cc1nc2ccccc2c(=O)n1-c1ccccc1 (configuration not stated) | 2 | 10 | -2 | -1 | -1 | -2
CCCCN1C(=O)NC(=O)/C(=C/c2cnc(SC)nc2)C1=O | 6 | 40 | -7 | -1 | -2 | .
CCc1ccc(-c2nn(Cc3ccccc3)cc2C=O)cc1 | 3 | 3 | -13 | 0 | 18 | 11
Cc1cc2ccccc2c(=O)n1CC(=O)NCC(=O)N1CCC2(CC1)OCCO2 | 8 | 7 | 4 | 1 | 24 | 19
Cc1nn(CCC#N)c2c1P(=S)(N1CCCC1)OC(c1ccc(F)cc1)=N2 (configuration not stated) | 32* | 2 | -3 | 1 | -2 | .
O=C(Nc1cccnc1)c1c(O)c2c(n(Cc3ccccc3)c1=O)CCCC2 | 61* | 8 | 1 | 0 | 0 | .
CN1CCN(c2c(N)c(=O)oc3ccccc23)CC1 | 4 | -12 | -5 | -1 | -1 | .
CCN(CCO)c1ccc(N=Cc2c(O)n(C)c(=S)[nH]c2=O)cc1 | 2 | 28 | -5 | -2 | -17 | 22
O=C1NC(=O)N(Cc2ccccc2)C(=O)/C1=C/c1cnc(-c2ccccc2)nc1 | 1 | 4 | -1 | 0 | 58* | 20
C=CCn1c(O)c(C(C)=Nc2ccc(C(=O)O)cc2)c(=O)[nH]c1=O | -2 | 0 | 4 | 1 | 15 | 5
CCC1(C(=O)c2ccc(C)cc2)C2c3ccccc3OC(=O)C21C(=O)O (configuration not stated) | -2 | 2 | -14 | -1 | -20 | 9
CC1CCC[C@H](O)CCCCCc2cc(O)cc(O)c2C(=O)O1 (some centres not stated) | 2 | 7 | 17* | 1 | 3 | 10 | p97 inh conf=25*
CN(C)/C=C/C(=O)C(Cl)(Cl)Cl | 5 | 4 | 1 | 2 | 10 | 11
CCC(C)NC(=O)CN1C(=O)CN=C(c2ccccc2)c2ccccc21 (configuration not stated) | 4 | -4 | 2 | 3.1* | -1 | -5
Fc1ccc2c(c1)nnn2C1CCN(Cc2nnnn2CCc2ccccc2)CC1 | -12 | 76* | -4 | -2 | 0 | .
CC[C@@H](C(N)=O)N1CCCC1=O | 98* | 4 | 5 | 2 | . | .
Cc1cc([N+](=O)[O-])c2ccccc2[n+]1[O-] | 3 | -3 | -3 | -1 | -1 | 29
CCN(CC)c1ccc(CN2CC=C(c3ccc(F)cc3)CC2)cc1 | 3 | 77* | -3 | -1 | -5 | .
CSc1ccc(CNC(C)C(O)c2ccccc2)cc1 (configuration not stated) | -7 | -3 | -2 | -1 | -13 | -1
COc1ccc(/C=C2/C(=O)NC(=O)N(Cc3ccco3)C2=O)cc1 | 27 | 54 | 9 | 0 | 57* | 6
CN1C2CCC1C(COC(=O)c1ccccc1)C(O)C2 (configuration not stated) | -2 | 91* | -1 | 1 | 2 | 19
CCN1CCN(Cc2cc(Br)ccc2O)CC1 | 0 | 41 | -1 | -1 | 2 | .
SMILES | eIF4E-4G inh | 14-3-3 Bad PPI | p97 inhibitor | PERK inhibitor | Hck Nef HTS | Calb biofilm kill | others
COC(=O)c1cn(C(=O)c2cccc3ccccc23)c2ccccc12 | -1 | 0 | 4 | -1 | 18 | 16
CCCC(=O)c1ccc(CP(=O)(OCC)OCC)o1 | 2 | -2 | 0 | 1 | 3 | 18
Cn1cc(NC(=O)CCl)cn1 | -5 | -8 | 5 | 0 | 17 | -1
NC(=O)c1cn(C2OC(CO)C(O)C2O)c2ncnc(N)c12 (configuration not stated) | -6 | 9 | -4 | 5.3* | 54* | 6
CN1C2CCC1CC(OC(=O)c1cc(Cl)cc(Cl)c1)C2 (configuration not stated) | -6 | -3 | 1 | -2 | 0 | .
C=CCN(CC#CCOc1ccccc1OC)CC=C | 1 | 54 | -2 | 1 | 3 | 16
CC(=O)N1N=C2C3CCN(CC3)C2C1c1cccc2ccccc12 (configuration not stated) | 7 | -7 | 16* | 1 | -11 | 3 | p97 inh conf=11
O=C(/C=C/c1c[nH]c2ccccc12)c1c(O)n(CCc2ccccc2)c(=O)[nH]c1=O | 2 | 3 | 9 | 0 | -17 | 15
CC(=O)c1cc(C#N)c(N2CCN(C)CC2)nc1C | -9 | -10 | 5 | 1 | -10 | -22
COc1ccc(CCNCc2sccc2C)cc1OC | 2 | 1 | 2 | 0 | -5 | -9
COC(=O)c1c(C)[nH]c(C(=O)C(C)[N+]23CCN(CC2)CC3)c1C (configuration not stated) | 13 | 81* | 1 | 1 | 18 | 17
CC(=O)Cc1c[nH]c2ccccc12 | 97* | -6 | 6 | 1 | 19 | 22
CCNC(=O)[C@H]1O[C@@H](n2cnc3c(N)ncnc32)[C@H](O)[C@@H]1O | 3 | -2 | 3 | 1 | . | .
Cc1ccc(N2C(=O)NC(=O)/C(=C/c3ccc(-c4ccc(C(=O)O)c(Cl)c4)o3)C2=O)cc1 | 3 | -1 | 11 | 0 | 52* | 21
Nc1ccc2c(c1)oc1ccccc12 | 3 | -4 | 7 | 3.6* | 2 | .
C[C@H]1CC[C@H]2NCCN[C@H]2C1 | 3 | -2 | 11 | 3.1* | -2 | 0
CCn1c(O)c(C(c2ccccn2)c2c(O)n(CC)c(=S)[nH]c2=O)c(=O)[nH]c1=S | 4 | 73* | -4 | -1 | -3 | .
COc1ccc(CN2C(=O)NC(=O)/C(=C/c3ccc([N+](=O)[O-])o3)C2=O)cc1 | 23 | 46 | 1 | 1 | 142* | 22
CC(Cc1ccccc1)[n+]1cc(/N=C(\[O-])N(C)C)on1 (configuration not stated) | -3 | 85* | 0 | 1 | 2 | .
CC(=NCC1CCCO1)c1c(O)n(-c2ccccc2C)c(=O)[nH]c1=O (configuration not stated) | -3 | -8 | 1 | 0 | -2 | 25
c1cncc(C2CCCCN2Cc2ccc3c(c2)OCO3)c1 (configuration not stated) | -6 | 71* | 3 | 0 | 0 | .
CCN1CCN(Cc2cc(Br)cc(Br)c2O)CC1 | 1 | 78* | -3 | -1 | 3 | .

Source: PubChem
